Converted amounts (≈) assume the structure as drawn. Bridge positions count the residues as written; N and C are the ends. Square brackets hold non-standard residues; d marks the D form. Peptide text beside a SMILES is read from it. * marks the point of attachment. ξ: configuration not given here. Phe(4-NH2) = Nc1ccc(C[C@H](N)C(=O)O)cc1; dGly(nOct) = CCCCCCCC[C@@H](N)C(=O)O; Gly(octyl) = CCCCCCCC[C@H](N)C(=O)O; ξGly(octyl) = CCCCCCCCC(N)C(=O)O; Octanoyl = CCCCCCCC(=O)*; Dab = NCC[C@H](N)C(=O)O
Tests used:
Escherichia coli = experiment: Antibacterial activity against Escherichia coli ATCC 25922 after 18 hrs by 2 fold serial dilution method; format: functional
Outline: (§1)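 Overnight cultures in nutrient or Mueller Hinton broth at 37 °C with shaking, diluted 50-fold into fresh MHB and grown 1.5–3 h to mid-log. Inoculum 5×10^5 CFU/mL in 2-fold serial dilutions, final range 32 to 0.015 μg/mL. MIC read visually after 18 h at 37 °C as the lowest concentration with no visible growth.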

Klebsiella pneumoniae [1] = experiment: Antibacterial activity against Klebsiella pneumoniae ATCC 13883 after 18 hrs by 2 fold serial dilution method; format: functional; outline: as §1
Klebsiella pneumoniae [2] = experiment: Antibacterial activity against multidrug resistant Klebsiella pneumoniae ATCC 700603 after 18 hrs by 2 fold serial dilution method; format: functional
Outline: (§2)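 Overnight cultures at 37 °C in nutrient or Mueller Hinton broth with shaking were diluted 50-fold in MHB and grown 1.5–3 h to mid-log phase. The inoculum was 5×10^5 CFU/mL in MHB. Compounds were 2-fold serially diluted, final 32 to 0.015 μg/mL. After 18 h at 37 °C, the MIC was read visually as the lowest concentration with no visible growth.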

Klebsiella pneumoniae [3] = experiment: Antibacterial activity against Klebsiella pneumoniae ATCC BAA-2146 expressing NDM-1 after 18 hrs by 2 fold serial dilution method; format: functional; outline: as §2
Acinetobacter baumannii [4] = experiment: Antibacterial activity against Acinetobacter baumannii ATCC 19606 after 18 hrs by 2 fold serial dilution method; format: functional; outline: as §1
Pseudomonas aeruginosa [5] = experiment: Antibacterial activity against Pseudomonas aeruginosa ATCC 27853 after 18 hrs by 2 fold serial dilution method; format: functional; outline: as §1
Pseudomonas aeruginosa [6] = experiment: Antibacterial activity against clinical isolate polymyxin resistant Pseudomonas aeruginosa FADDI-PA070 after 18 hrs by 2 fold serial dilution method; format: functional
Outline: (§3)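 Polymyxin-resistant clinical isolates were grown overnight at 37 °C in NB or MHB with shaking, diluted 50-fold in MHB and grown 1.5–3 h to mid-log phase. The inoculum was 5×10^5 CFU/mL. Compounds were 2-fold broth serial dilutions, final 32 to 0.015 μg/mL; the polymyxin controls ran 128–0.06 μg/mL. The MIC was the lowest concentration with no visible growth after 18 h at 37 °C.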

Pseudomonas aeruginosa [7] = experiment: Antibacterial activity against clinical isolate polymyxin resistant Pseudomonas aeruginosa PA9704 after 18 hrs by 2 fold serial dilution method; format: functional; outline: as §3
Acinetobacter baumannii [8] = experiment: Antibacterial activity against clinical isolate carbapenem and polymyxin resistant Acinetobacter baumannii Ptyela 100734512:2 after 18 hrs by 2 fold serial dilution method; format: functional; outline: as §3
Klebsiella pneumoniae [9] = experiment: Antibacterial activity against clinical isolate carbapenem and polymyxin resistant Klebsiella pneumoniae Koprana 100650661:1 after 18 hrs by 2 fold serial dilution method; format: functional; outline: as §3
Klebsiella pneumoniae [10] = experiment: Antibacterial activity against clinical isolate carbapenem and polymyxin resistant Klebsiella pneumoniae 138-16357-20362 after 18 hrs by 2 fold serial dilution method; format: functional; outline: as §3
[11] = Cytotoxicity against human HepG2 cells after 24 hrs by resazurin assay; format: cell-based; settings: HepG2 cells
Staphylococcus aureus = experiment: microbe, parasite or virus in culture; settings: ATCC 25923, 18 h
[12] = Klebsiella pneumoniae, 700603, 18 h

Compound | MIC (Escherichia coli; ATCC 25922, 18 h) [µg/mL] | MIC (Klebsiella pneumoniae [1]; ATCC 13883, 18 h) [µg/mL] | MIC (Klebsiella pneumoniae [2]; [12]) [µg/mL] | MIC (Klebsiella pneumoniae [3]; ATCC BAA-2146, 18 h) [µg/mL] | MIC (Acinetobacter baumannii [4]; ATCC 19606, 18 h) [µg/mL] | MIC (Pseudomonas aeruginosa [5]; ATCC 27853, 18 h) [µg/mL] | MIC (Pseudomonas aeruginosa [6]; FADDI-PA070, 18 h) [µg/mL] | MIC (Pseudomonas aeruginosa [7]; PA9704, 18 h) [µg/mL] | MIC (Acinetobacter baumannii [8]; Ptyela 100734512:2, 18 h) [µg/mL] | MIC (Klebsiella pneumoniae [9]; Koprana 100650661:1, 18 h) [µg/mL] | MIC (Klebsiella pneumoniae [10]; 138-16357-20362, 18 h) [µg/mL] | CC50 at 24 h [11] [µM] | MIC (Staphylococcus aureus) [µg/mL] | other results
GENTAMICIN |  |  |  |  |  |  |  |  |  |  |  |  |  | MIC (Escherichia coli): 0.25 µg/mL; MIC (Klebsiella pneumoniae [1]): 0.25 µg/mL; MIC (Klebsiella pneumoniae [2]): 8 µg/mL; MIC (Klebsiella pneumoniae [3]): > 32 µg/mL; MIC (Acinetobacter baumannii [4]): 32 µg/mL; MIC (Pseudomonas aeruginosa [5]): 1 µg/mL; MIC (Pseudomonas aeruginosa [6]): 32 µg/mL; MIC (Pseudomonas aeruginosa [7]): > 32 µg/mL; MIC (Acinetobacter baumannii [8]): > 32 µg/mL; MIC (Klebsiella pneumoniae [9]): > 32 µg/mL; MIC (Klebsiella pneumoniae [10]): 1 µg/mL
CCCCCCCCC1NC(=O)[C@@H](Cc2ccccc2)NC(=O)[C@H](CCN)NC(=O)[C@@H](NC(=O)[C@H](CCN)NC(=O)[C@@H](NC(=O)[C@H](CCN)NC(=O)CCCCCCC)[C@@H](C)O)CCNC(=O)[C@H]([C@@H](C)O)NC(=O)[C@H](CCN)NC(=O)[C@H](CCN)NC1=O (some centres not stated) (Octanoyl-[Dab]T[Dab][Dab][Dab][dF][ξGly(octyl)][Dab][Dab]T; lactam 4-C) | 1 (≈ 0.803 µM) | 2 (≈ 1.61 µM) | 2 (≈ 1.61 µM) | 1 (≈ 0.803 µM) | 1 (≈ 0.803 µM) | 2 (≈ 1.61 µM) | 16 (≈ 12.8 µM) | 8 (≈ 6.42 µM) | 8 (≈ 6.42 µM) | 32 (≈ 25.7 µM) | 32 (≈ 25.7 µM) | 116 | 8 (≈ 6.42 µM) | 
CCCCCCCC[C@H]1NC(=O)[C@H](CCN)NC(=O)[C@@H](NC(=O)[C@H](CCN)NC(=O)[C@@H](NC(=O)[C@H](CCN)NC(=O)CCCCCCC)[C@@H](C)O)CCNC(=O)[C@H]([C@@H](C)O)NC(=O)[C@H](CCN)NC(=O)[C@H](CCN)NC(=O)[C@H](CC(C)C)NC1=O (Octanoyl-[Dab]T[Dab][Dab][Dab][dGly(nOct)]L[Dab][Dab]T; lactam 4-C) |  | 1 (≈ 0.825 µM) |  |  | 1 (≈ 0.825 µM) | 4 (≈ 3.3 µM) |  |  |  |  |  |  |  | 
CCCCCCCC(=O)N[C@@H](CCN)C(=O)N[C@H](C(=O)N[C@@H](CCN)C(=O)N[C@H]1CCNC(=O)[C@H]([C@@H](C)O)NC(=O)[C@H](Cc2ccc(N)cc2)NC(=O)[C@H](CCN)NC(=O)[C@H](CC(C)C)NC(=O)[C@@H](Cc2ccccc2)NC(=O)[C@H](CCN)NC1=O)[C@@H](C)O (Octanoyl-[Dab]T[Dab][Dab][Dab][dF]L[Dab][Phe(4-NH2)]T; lactam 4-C) | 16 (≈ 12.8 µM) | > 32 | 16 (≈ 12.8 µM) | 16 (≈ 12.8 µM) | > 32 | 32 (≈ 25.6 µM) | > 32 | > 32 | > 32 | > 32 | > 32 | > 300 | > 32 | 
CCCCCCCC(=O)N[C@@H](CCN)C(=O)N[C@H](C(=O)N[C@@H](CCN)C(=O)N[C@H]1CCNC(=O)[C@H]([C@@H](C)O)NC(=O)[C@H](CCN)NC(=O)[C@H](CCNC(=O)[C@@H](N)CCCNC(=N)N)NC(=O)[C@H](CC(C)C)NC(=O)[C@@H](Cc2ccccc2)NC(=O)[C@H](CCN)NC1=O)[C@@H](C)O | 0.5 (≈ 0.372 µM) | 4 (≈ 2.97 µM) | 0.5 (≈ 0.372 µM) | 1 (≈ 0.743 µM) | 4 (≈ 2.97 µM) | 2 (≈ 1.49 µM) | > 32 | > 32 | > 32 | > 32 | > 32 |  | > 32 | 
CCCCCCCC(=O)N[C@@H](CCN)C(=O)N[C@H](C(=O)N[C@@H](CCN)C(=O)N[C@H]1CCNC(=O)[C@H]([C@@H](C)O)NC(=O)[C@H](CCN)NC(=O)[C@H](CCCNC(=N)N)NC(=O)[C@H](CC(C)C)NC(=O)[C@@H](Cc2ccccc2)NC(=O)[C@H](CCN)NC1=O)[C@@H](C)O | 0.25 (≈ 0.201 µM) | 4 (≈ 3.21 µM) | 0.5 (≈ 0.401 µM) | 0.5 (≈ 0.401 µM) | 0.5 (≈ 0.401 µM) | 1 (≈ 0.803 µM) | 32 (≈ 25.7 µM) | > 32 | 32 (≈ 25.7 µM) | > 32 | > 32 |  | > 32 | 
CCCCCCCC[C@@H]1NC(=O)[C@@H](Cc2ccccc2)NC(=O)[C@H](CCN)NC(=O)[C@@H](NC(=O)[C@H](CCN)NC(=O)[C@@H](NC(=O)[C@H](CCN)NC(=O)CCCCCCC)[C@@H](C)O)CCNC(=O)[C@H]([C@@H](C)O)NC(=O)[C@H](CCN)NC(=O)[C@H](CCN)NC1=O (Octanoyl-[Dab]T[Dab][Dab][Dab][dF][Gly(octyl)][Dab][Dab]T; lactam 4-C) |  | 4 (≈ 3.21 µM) |  |  | 2 (≈ 1.61 µM) | 1 (≈ 0.803 µM) |  |  |  |  |  |  |  | 
CCCCCCCC(=O)N[C@@H](CCN)C(=O)N[C@H](C(=O)N[C@@H](CCN)C(=O)N[C@H]1CCNC(=O)[C@H]([C@@H](C)O)NC(=O)[C@H](CCN)NC(=O)[C@H](CCN)NC(=O)[C@H](CC(C)C)NC(=O)[C@@H](Cc2ccccc2)NC(=O)[C@H](Cc2ccc(N)cc2)NC1=O)[C@@H](C)O (Octanoyl-[Dab]T[Dab][Dab][Phe(4-NH2)][dF]L[Dab][Dab]T; lactam 4-C) | > 32 | > 32 | > 32 |  | > 32 | > 32 | > 32 | > 32 | > 32 | > 32 | > 32 | > 300 | > 32 | 
CCCCCCCC(=O)N[C@@H](CCN)C(=O)N[C@H](C(=O)N[C@@H](CCN)C(=O)N[C@H]1CCNC(=O)[C@H]([C@@H](C)O)NC(=O)[C@H](CCN)NC(=O)[C@H](Cc2ccc(N)cc2)NC(=O)[C@H](CC(C)C)NC(=O)[C@@H](Cc2ccccc2)NC(=O)[C@H](CCN)NC1=O)[C@@H](C)O | 0.5 (≈ 0.4 µM) | 8 (≈ 6.39 µM) | 1 (≈ 0.799 µM) | 2 (≈ 1.6 µM) | 4 (≈ 3.2 µM) | 8 (≈ 6.39 µM) | 32 (≈ 25.6 µM) | > 32 | > 32 | > 32 | > 32 |  | > 32 | 
CN[C@@H](CC(C)C)C(=O)N[C@H]1C(=O)N[C@@H](CC(N)=O)C(=O)N[C@H]2C(=O)N[C@H]3C(=O)N[C@H](C(=O)N[C@@H](C(=O)O)c4cc(O)cc(O)c4-c4cc3ccc4O)[C@H](O)c3ccc(c(Cl)c3)Oc3cc2cc(c3O[C@H]2O[C@@H](CO)[C@H](O)[C@@H](O)[C@@H]2O[C@@H]2C[C@@](C)(N)[C@@H](O)[C@@H](C)O2)Oc2ccc(cc2Cl)[C@H]1O |  |  |  |  |  |  |  |  |  |  |  | > 300 |  | 

— ChEMBL document CHEMBL3774373, “Activity and Predicted Nephrotoxicity of Synthetic Antibiotics Based on Polymyxin B” (J Med Chem, 2016)
